In the RNAGym collection of RNA variant scans (doi:10.1126/science.aae0568):
Fewer inactive variants are shown than the library holds.

B1: tRNA (parent)
chain: GUUCCGUUGGCGUAAUGGUAACGCGUCUCCCUCCUAAGGAGAAGACUGCGGGUUCGAGUCCCGUACGGAACG

Variants of: B1
Test: yeast fitness relative to wild type (ratio to wild type); higher = fitter; tRNA-Arg(CCU), competitive growth, 37 C, YPD
Summary of the method: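 The tRNA-Arg(CCU) gene variants were made by chemical synthesis with a 3% per-site mutation rate at 69 sites and inserted at the native genomic locus of Saccharomyces cerevisiae. After pooling, the strains were competed in YPD at 37°C for 24 hours in six parallel replicates. Gene amplicons from the start population and each end population were read by 100-nucleotide paired-end sequencing, and Darwinian fitness relative to wild type was taken from genotype frequency changes. Genotypes needed ≥ 100 starting reads, and estimates < 0.5 were set to 0.5.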

Variant | yeast fitness
GUUCCGUUGGCGUAAUGGUACCGCGUCUCCGUCCUAAGGAGAAGACUGCGGGUUCGAGUCCCGUACGGAACG | 0.657
GUUCCAUUGGCCUAAUGGUAACGCGUCUCCCUCCUAAGGAGAAGACUGGGGGUUCGAGUCCCGUACGGAACG | ≤ 0.5
GUUCCGUUGGCGCAAUGGUAACGCGUCUCCCUCCUACGGAGAAGACUGCGGGUUCGAGUCCCGUACGGAACG | 0.713
GUUCCGUUGGCGUAAUGGUAUCGCGUCUCCCUCCUAAGCAGAAGACUGCGGGUUAGCGUCCCGUACGGAACG | ≤ 0.5
GUUCCGUUGGCGUAAUGGUAAGGCGUCUCCCUCCCAAGGAGAAGAUUGCGGGUUGGAGUCCCGUACGGAACG | ≤ 0.5
GUUCCGUUGGCGUAAUGGUAACGCGUCUCCCUCCUAAGGAGAAGACUGCGGGUUCGAGUCCCGUAUGAAACG | 0.871
GUUCCGUUGACGUAAUGGUAACGCGACUCCCUCCUAAGGAGAAGACUGCGGGUUCGAGUCCCAUAUGGAACG | ≤ 0.5
GUUCCGUUGGCGUAAUGGCAACGGGUCUCCCUACUAAGGAGAAGACUGCGGGUUCGAGUCCCGUACGGAACG | ≤ 0.5
GUUCCGUUGGCGUAAUGGUAACGCGUCUCCCUCCUAAGGAGGACGCUGCGGGUUCGAGUCCCGUACGGAACG | 0.723
GUUCCGUUGGCGUAAUGGUAACGAGUCUCCCUCUUAAGGAAAAGACUGCGGGUUCGAGUCCCGUACGGAACG | ≤ 0.5
GUUCCGUUGGCGUAAUGGUAACGCGUCUGCCUCCUAAGGAGAAGACUGCCGGCUCGAGUCCCGUACGGAACG | ≤ 0.5
GUUCCGUUGGCGUAAUGGUAACGCGUCUCCCUCCUAAGGAGACGACUCCGGGUUCGGGUCCCGUACGGAACG | 0.817
GUUCCGUUGGCGUGAUGGUAACGCGUCUCCCUCCUAAGGAGAAGACUGCGGGUUCGAGUCCGGUACGAAACG | ≤ 0.5
GUUCCCUUGGCGUAAUGGUAACGCGUCUCCCUCCUAAGGAGAAGACUGCGGGUUCGAGUCCCGUAAGGAUCG | 0.538
GUUCCGUUGGCGUUAUGGUAACGCCUCUCCCUCCUAAGGAGAAGACUGCGGGUUCGAGUCCCGUAUGGAACG | ≤ 0.5
GUGCCGUAGGCGUAAUGCUAACGCGUCUGCCUCCUCAGGAGAAGACUGCGGGUUCGAGUCCCGUACGGAACG | ≤ 0.5
GUUCCGUUGGCGUAACGGUAACGCGUCUCCCUCCUAAGGAGAAGACUGCGGGUUCGAGUCCCGUACGGAGCG | 0.945
GUUCCGUUUGCGUAAUGGUAACGCGUCUCCCUCUUAAGGAAAAGACUGCGGGUUCGAGUCCCGUACGGAACG | ≤ 0.5
GUUCAGUUGGCGUAAUGGUAACGCGUCUCCCUCCUAAAGAGAAGACUGCGGGUUCGAGUCCUGUACGGAACG | 0.639
GUUCCGUUGGCGUAAUGGUAACGCGUCUCCAUGCUUAGGAGAAGACUGCGGGUUCGAGUCCCGUAUGGAACG | ≤ 0.5
GUUCCGUCGGCGUAUUGGUAAGGCGUCUCCUUCCUAAGGAGAAGACUGCGGGUUCGCGUCCCGAACGAAACG | ≤ 0.5
GUUCCGUUGGCGUAAUGGUAACGCGUCUCCCUCGUAAGGAGAAGACUGCGGGUUCGGGUCUCGUACGGAACG | ≤ 0.5
GUUCCGUUGGCGAAAUGCUAACGCGUCUCCCUCCUGAGGACAAGACUGCGGGUUCGAGUCCCGUCCGGAACG | 0.544
GUUCCGUUGGCGUAAUGGUAACGCGUUUCCCUCCUAAGGAGAAGAAUGCAGGUUCGAGUCCUGUACGGAACG | 0.888
GAUCCGUUGGGGUAAUGGUAACGCGUCUCCCUCCUAAGGAGAAGACAACGGGUUCGAGUCCCGUAUGGAUCG | ≤ 0.5

Variant | yeast fitness
GUUCCGUUGGCGUAAUGGUAACGAGUCUCCCUACUAAGGAGAAGAUUGCGGGUUCGAGUCCCGUACUGAACG | ≤ 0.5
GUUCCGUUGGCGUAAUGGUAACGCGUAUCCCUCCUAAGGAGAAGACUGCGGGUUCAAGUCCCGUUAGGAACG | ≤ 0.5
GUUCCGUUGGCGUAAUGGUAAUGCGUCCCCCUCCUAAGGAGAAGACUGCGGGUUCGAGUCAUGUACGGAACG | ≤ 0.5
GUUCCGUUGGCGUAAUGGUAACGCGUCUCCCUCCUAAGGAGAAGACUGCGGAUUCGAGUCCCGUACGGAACG | 0.696
GUUUCGUUGGCGUACUGGUAACGCGUCUCGCUCCUAAGGAGAAGACUGCGGGUUCGAGUCCCGUACGGAACG | ≤ 0.5
GUUCCGUUGGCCUAAUGGUAACGUGUCUCCCUCCUAAGGAGACGACUGCGGGUUCGAGUCCCGUACGGAACG | ≤ 0.5
GUUCCGUUGGCGUAAUGGUAACGCGUCUAACUCCUAAGGAGAAGACUGCGGGUUCGAGUCCCGUACGGAACG | 0.591
GUUCCGAUGGCGUAAUGGUGACACGGCUCCCUCCUAAGGAGAAGACUGCUGGUUCGAGUCCCGUACGGAACG | ≤ 0.5
GUUCCGUUGGCGUAAUGGUAACGCGUCUUCCUCCUAAGGAGAAGACUCCAGGUUCGAGUCCCGUACGGAACG | ≤ 0.5
GUUCCGUUGGCGUAAUGGUAACGCGACUCCCUCCUAAGGGGAAGACUGGGGGUUCGAGUCACGUACGGAACG | 0.626
GUUCCGUUGGCGGAAUGGUAACGCGUCUCGCUCCUAAGGGGAAGACUGCGGGUUCGAGUCCCGUACGGAACG | ≤ 0.5
GUUCCGUUGGCGUAAUAGUAACGCGUCUCCCUCCUAAGGAGAAGACUGCGGGUUCGAAUCCCGUACGGCACG | 0.575
GUUGCGUUGGCGUAAUGGUAACGCGUCUCCCUCCUAAGGAGAAGACUGCAGGUUUGAGUCCCGUACGGAACG | ≤ 0.5
GUUGCGUUCGCGUAAUGGUAACGCGUCUCCCUCCCAAGGAAAAGACUGCGGGUUUGAGACCCGUACGGAUCG | ≤ 0.5
GUUCCGUUGGCAUAAUGGUAACGCGUCUCUCUCCUAAGGAGAAGACUGCGGGUUCGAGUCCCGUACGGAACG | 0.836
GUUCCCUUGGCGUAAUGGUAACGCGUCUCCAUUCUAAGGAGAAGACUGCGGGUUCGAGUCCUGUACGGAACG | ≤ 0.5
GUUCCGUUAGCGUAAUGGUAACGCGUCUCCCUCCUAAGGAGAAGACUACGGGUUCGAGUCCCAUACGGUACG | 0.764
GUUCCGUUGGCCCAAUGGUAACGCGUUUCCCUCCUAAGGAGAAGACUGCGGGUUCGAGUCCGGUACGGAACG | ≤ 0.5
GUUCGGUUGGCGUAAUGGUAACGCGUCUCCCUCCUAAGGAGAAGACUGCGGGUUCGAGUACCGUACGGAACG | 0.663
GUUCCGUUGGCGUAAUGGUAACGCGUCUCCGUCCUAAGGAGAAGACUGCGGGUUGGAGUCCCGCACGGAACG | ≤ 0.5
GUUCCGUUGGCGUAAUGGCAACGCGUCUCCCUCCUAAGGAGAAGACUACGGGUUCGAGUCCCGUACGGAACG | 1.04
GAUCCGUUGGCGUAAUGGUAACGCGUCUCCCUCGUAUGGUGAAGACUGCGGGUUCGAGUCCCGUAUGGAACG | ≤ 0.5
GUUCCGUUGGCGCAAUGGUAGCGCGUCCCCGUCCUAAGGAGAAGACUGCGGGUUCGAGUCCCGUACGGAACG | 0.539
GUUCCGUUGGCGGAAUGGUAACGCGUCCCCCUCCUAACGAGAAGACUGCGGGUUCGAGUCCCGUACGGAACG | ≤ 0.5
GUUCCGCUGGCGUAAUGGUAACGCGUAUCCCUCCUAAGGAGAAGACUGCGGGUUCGAGUCCCGUACGGUACG | ≤ 0.5

Variant | yeast fitness
GUUCCGUUGGCGAAAUGGUAACGCGUCUCCCUCCUAAGGAGAAGACAGCGGGUUCGAGUCCCGUACGGAACG | 0.872
GUUCCGGUGGGGUAAUGGUAGCGCGUCUCCCUCUUAAGGAAAAGACUGCGGGUUCGAGUCCCGUACGGAACG | ≤ 0.5
GUUCCGUUGGCGUAAUGGUAACGCGUCUCCCUCCUAAGGAGAAGACUGUGGGUUCCAGUCCCGUACGGAACG | 0.58
GUUCUGUUGACGUAAUGGUAACGCGUGUCCCUCCUAAGGAGAAGACUGCGGGUUCGGGUCCCGUACGGAACG | 0.541
GUUCCGUUGGCGUAAUGAUAAAGCGUCUCCCUCCUACGGAGAAGACUACGGGUUCGAGUCCCGUACGGAACG | ≤ 0.5
GUUCCGUUCGCGUCAUGGUAACGCGUCUCCCUCCUAAGGAGAACACUGCGGGUUCGCGUCCCGUACGGAACG | 0.573
GUUCCGUUGGCGAAAUGGUAACGCGUCCCCCUCCUAAGGAGAAGACUGCGGGUUCGAGUCCCGAACGGAACG | 0.718
GUUCCGUUGGCGUAAUGGUAGCGGGUCUCCCUCCUAUGGAGAAGACUGAGGGUUCGAGUCCCGUACGGAACG | ≤ 0.5
GUUCCGUUGCCGUAAUGGUAACGCGUCUUCCUCCUAAGGAGAAGACUGGGGGUUCGAGUCCCCUACGGAACG | ≤ 0.5
GUUCCGUUGGCGUAAUGGUAAUGCGUCUCCGUCCUAAGGAGAAGACUGCGGGUUCUAGUCCCGUACGGAACG | 0.528
GUUCCGUUGGCGUAAUGGUAACGCGUCUCCCUCCUAACGAGGAGACUGCGGGUUCGAGUCCCGGACGGAACG | 0.781
GUUCCGUUGGCGUAAUGGUAACCCGUCUCCCUCCUAAGGUGAAGACUGCGGGUUUGAGUCCCGUACGGAACG | ≤ 0.5
GUUCCGUUGGCGUAAUGGUAACCCGUCUCCCUCCUAAGCAGAAGACUGCGGGUUCGAGUCCCGUACAGAACG | ≤ 0.5
GUUCUGUUGGCAUAAUGGUAACGCGUCUCCCUCCUAAGGUGAAGGCUGCGGGUUCGAGUACCGUACGGAACG | ≤ 0.5
GUUCCGUUGGCGUAAUGGUAACGGGUCUCCCUCCUAAGGAGAAGACUGCGGGUUCGAGUCCCGUACGGUACG | 0.658
GUUCCGUUGGCGUAAUGGUAACGCGUCUCGCUCAUAAGGAGAAGACUGGAGGUUCGAGCCCCGUACGGAACG | ≤ 0.5
GUUCCGUUGGCGUGAUGGUACCGCGUCUCCCUCCUCAGGAGAUGACUGCGGGUUCGAGUACCGUACGGAACG | 0.554
GUUCCGUUGGCGUAAUGGUAACGCGUCUCCUUCCUAAGGAGAAGACUGCGGGUUUGAGUCCCGUACGGAACG | 0.72
GUUCCGUUGGCGUAAUGGUAUGGCGUCUCCCUCCUAAGGAGAAGACUGCGGGUUAGAGUCCCGUACGGAACG | ≤ 0.5
GUUCCGUUGGCGUAAUGGUAACGCGUCUCCCUCCUAAGAAGAAGACUGCGGGUUCGAGUCACGUACGGUACG | ≤ 0.5
GUUCCGUUGGCGUAAUGGUCACGCGCCUCCCUCCUAAGGAGAAGACUGCGGGUUCGAGUCCCGUACGGAACG | 0.883
GUUCCGUUGGCGUAAUGGUAACGCGUCUCCCUCCUAGGGAGAGGACUGCGGGUUCGAGUCCCGUACGGUACG | 0.802
GUUCCGUUGGCGUAAUGGUAACGCGUCUCUCUCCUAAGGAGACGACUGCGGGUACGAGUCCCGUACGGAACG | 0.611
GUUCCGUUGGCGUAAUGGUAACGCAUCUCCCUCCUAACGAGAAGACUGCGGGUUCGAGUCCCGUACGGAACG | 0.775
GUUCCGUUGGCGUAAUCGUAACGCGUCUCCCUCCUAAGGAGAAGACUGCGGGUUCGAGUUCCGUACGGAACG | 0.597
